Results: the M2OR odorant receptor database
Substitutions are numbered along the chain they refer to.

Legend:
Details in all cases: stereoisomer not certain
[1] = target: T1, OR6S1 (Homo sapiens) (UniProt Q8NH40)
T1 sequence (whole entry): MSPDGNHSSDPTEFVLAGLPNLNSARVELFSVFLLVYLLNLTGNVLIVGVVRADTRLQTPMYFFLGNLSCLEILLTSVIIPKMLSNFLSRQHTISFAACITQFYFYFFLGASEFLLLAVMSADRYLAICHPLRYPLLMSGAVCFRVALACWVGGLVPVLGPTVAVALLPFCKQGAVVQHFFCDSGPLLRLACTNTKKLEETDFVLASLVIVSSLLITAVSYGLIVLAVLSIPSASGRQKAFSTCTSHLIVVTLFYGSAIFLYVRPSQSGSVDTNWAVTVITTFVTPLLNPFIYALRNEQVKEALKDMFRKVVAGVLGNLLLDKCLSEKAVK
Method in brief: (§1)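 Values were gathered from published papers (main text and supplementary material), with extra details requested from the original authors when needed, and checked for typos and inconsistencies. Each receptor–molecule pair is called responsive (active) if the original authors judged the measured signal statistically different from baseline, and non-responsive (inactive) otherwise. Assay methods varied by source, often transient mammalian cell-line luciferase assays. Recorded details include cell line, G-protein, co-transfected protein and tags.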

[2] = tested on: T2, OR6S1 T42I V156I
T2 sequence (whole entry): T1 sequence (whole entry) with T42I, V156I
Method in brief: as §1

[3] = target: T3, OR6T1 (Homo sapiens) (UniProt Q8NGN1)
T3 sequence (whole entry): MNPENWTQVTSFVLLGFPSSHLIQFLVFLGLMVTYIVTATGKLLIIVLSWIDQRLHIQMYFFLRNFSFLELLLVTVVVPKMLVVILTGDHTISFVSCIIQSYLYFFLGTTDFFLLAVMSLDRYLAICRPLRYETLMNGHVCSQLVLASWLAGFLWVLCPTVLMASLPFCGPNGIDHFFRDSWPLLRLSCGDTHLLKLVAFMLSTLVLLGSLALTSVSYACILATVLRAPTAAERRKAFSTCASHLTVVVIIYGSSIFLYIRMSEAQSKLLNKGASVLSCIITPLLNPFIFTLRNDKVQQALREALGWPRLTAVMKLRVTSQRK
Method in brief: as §1

[4] = tested on: T4, OR6T1 N2D
T4 sequence (whole entry): T3 sequence (whole entry) with N2D
Method in brief: as §1

[5] = target: T5, OR6V1 (Homo sapiens) (UniProt Q8N148)
T5 sequence (whole entry): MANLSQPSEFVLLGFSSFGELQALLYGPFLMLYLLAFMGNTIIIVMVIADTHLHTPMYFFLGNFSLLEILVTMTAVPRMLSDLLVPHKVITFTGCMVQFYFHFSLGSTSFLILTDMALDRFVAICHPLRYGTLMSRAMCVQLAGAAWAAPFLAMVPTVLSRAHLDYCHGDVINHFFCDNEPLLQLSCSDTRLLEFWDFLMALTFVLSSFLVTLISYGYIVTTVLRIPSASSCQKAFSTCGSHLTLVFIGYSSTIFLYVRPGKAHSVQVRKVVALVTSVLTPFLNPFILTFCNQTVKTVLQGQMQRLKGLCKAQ
Method in brief: as §1

[6] = target: T6, OR6X1 (Homo sapiens) (UniProt Q8NH79)
T6 sequence (whole entry): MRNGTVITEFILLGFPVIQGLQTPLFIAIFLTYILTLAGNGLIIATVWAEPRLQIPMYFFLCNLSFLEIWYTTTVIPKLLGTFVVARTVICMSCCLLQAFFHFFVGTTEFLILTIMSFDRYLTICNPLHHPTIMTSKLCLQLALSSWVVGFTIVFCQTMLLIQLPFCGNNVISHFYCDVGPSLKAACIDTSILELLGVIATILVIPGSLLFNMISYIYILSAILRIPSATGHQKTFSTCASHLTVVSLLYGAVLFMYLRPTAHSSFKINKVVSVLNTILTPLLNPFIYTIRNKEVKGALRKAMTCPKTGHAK
Method in brief: as §1

[7] = target: T7, OR6Y1 (Homo sapiens) (UniProt Q8NGX8)
T7 sequence (whole entry): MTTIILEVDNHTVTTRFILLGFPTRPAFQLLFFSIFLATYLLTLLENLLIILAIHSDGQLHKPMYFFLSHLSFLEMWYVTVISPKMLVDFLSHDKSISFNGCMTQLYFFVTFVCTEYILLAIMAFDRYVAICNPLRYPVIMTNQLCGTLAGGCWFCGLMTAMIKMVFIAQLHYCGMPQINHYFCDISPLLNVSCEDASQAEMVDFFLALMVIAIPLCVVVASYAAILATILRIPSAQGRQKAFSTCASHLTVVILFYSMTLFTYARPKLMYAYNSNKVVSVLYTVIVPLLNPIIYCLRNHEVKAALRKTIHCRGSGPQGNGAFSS
Method in brief: as §1

[8] = target: T8, OR7A10 (Homo sapiens) (UniProt O76100)
T8 sequence (whole entry): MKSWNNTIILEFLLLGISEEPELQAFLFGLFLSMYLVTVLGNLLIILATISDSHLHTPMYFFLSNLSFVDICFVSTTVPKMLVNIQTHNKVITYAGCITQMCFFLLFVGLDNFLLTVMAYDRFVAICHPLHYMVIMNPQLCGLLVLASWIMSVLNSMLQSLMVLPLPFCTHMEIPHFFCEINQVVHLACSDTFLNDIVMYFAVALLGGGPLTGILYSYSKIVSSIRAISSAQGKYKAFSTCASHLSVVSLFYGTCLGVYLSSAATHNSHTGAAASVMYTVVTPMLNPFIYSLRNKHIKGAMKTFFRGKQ
Method in brief: as §1

[9] = target: T9, OR7A17 (Homo sapiens) (UniProt O14581)
T9 sequence (whole entry): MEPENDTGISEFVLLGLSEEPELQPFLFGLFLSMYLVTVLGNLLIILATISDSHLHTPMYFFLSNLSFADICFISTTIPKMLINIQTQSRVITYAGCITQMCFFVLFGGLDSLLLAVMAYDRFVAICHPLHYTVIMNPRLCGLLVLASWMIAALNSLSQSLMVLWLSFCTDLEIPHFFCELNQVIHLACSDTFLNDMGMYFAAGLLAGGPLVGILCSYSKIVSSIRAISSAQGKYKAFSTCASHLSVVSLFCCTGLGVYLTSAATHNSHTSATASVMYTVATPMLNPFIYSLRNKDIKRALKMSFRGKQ
Method in brief: as §1

[10] = target: T10, OR7A5 (Homo sapiens) (UniProt Q15622)
T10 sequence (whole entry): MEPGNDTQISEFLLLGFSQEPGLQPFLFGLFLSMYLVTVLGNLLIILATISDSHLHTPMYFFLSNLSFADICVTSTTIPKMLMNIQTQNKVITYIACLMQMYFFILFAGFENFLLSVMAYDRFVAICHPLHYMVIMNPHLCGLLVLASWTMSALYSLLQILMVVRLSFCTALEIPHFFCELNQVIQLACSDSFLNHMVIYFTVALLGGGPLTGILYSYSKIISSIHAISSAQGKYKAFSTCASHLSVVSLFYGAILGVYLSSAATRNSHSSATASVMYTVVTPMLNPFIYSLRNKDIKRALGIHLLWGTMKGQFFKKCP
Method in brief: as §1

Measured: odorant receptor agonist call

CCC1OC(=O)C(O)=C1C (stereo unspecified)
inactive: [1] | [2] | [3] | [4] | [5] | [6] | [7] | [8] | [9] | [10]

CCC(S)C(C)CO (stereo unspecified)
inactive: [1] | [3] | [5] | [6] | [7] | [8] | [9] | [10]

CC1=C(O)C(=O)C(C)O1 (stereo unspecified)
inactive: [1] | [2] | [3] | [4] | [5] | [6] | [7] | [8] | [9] | [10]

CC1=NC(C)C(C)S1 (stereo unspecified)
inactive: [1] | [2] | [3] | [4] | [5] | [6] | [7] | [8] | [9] | [10]

CC1CCCCCCCCCCCCC(=O)C1 (stereo unspecified)
inactive: [1] | [3] | [5] | [6] | [7] | [8] | [9] | [10]

CCCCCC(S)C(C)CO (stereo unspecified)
inactive: [1] | [3] | [5] | [6] | [7] | [8] | [9] | [10]

Cc1cnc(C)c(C)n1
inactive: [1] | [2] | [3] | [4] | [5] | [6] | [7] | [8] | [9] | [10]

CCCCCCC=CCCC=O
inactive: [1] | [2] | [3] | [4] | [5] | [6] | [7] | [8] | [9] | [10]

CC(CO)CS (stereo unspecified)
inactive: [1] | [3] | [5] | [6] | [7] | [8] | [9] | [10]

CC1=C(O)C(=O)OC1C (stereo unspecified)
inactive: [1] | [2] | [3] | [4] | [5] | [6] | [7] | [8] | [9] | [10]

CCCC(S)CCOC(C)=O (stereo unspecified)
inactive: [1] | [2] | [3] | [4] | [5] | [6] | [7] | [8] | [9] | [10]

CCCCC(S)C(C)CO (stereo unspecified)
inactive: [1] | [3] | [5] | [6] | [7] | [8] | [9]
active: [10]

CCCCCC(=O)C(C)C(C)=O (stereo unspecified)
inactive: [1] | [3] | [5] | [6] | [7] | [8] | [9] | [10]

CC(=O)c1c(C)c([N+](=O)[O-])c(C(C)(C)C)c([N+](=O)[O-])c1C
inactive: [1] | [3] | [5] | [6] | [7] | [8] | [9] | [10]

CCC1OC(C)=C(O)C1=O (stereo unspecified)
inactive: [1] | [2] | [3] | [4] | [5] | [6] | [7] | [8] | [9] | [10]
